The values that follow come from ChEMBL document CHEMBL1131374, “Inhibition of Fc epsilon RI-mediated activation of mast cells by 2,3,4-trihydropyrimidino[2,1-a]isoquinolines” (J Med Chem, 1998).

pIC50: −log10 of the molar value.

A short description of data set [1]: The cell toxicity on CPII mouse mast cells transfected with TNF-alpha 3' nontranslated sequences reporter gene plasmid. The data set is classed as cell-based. The following applies: read-out: TC50 (the source's name).
Data set [2] in a line: The Hexosaminidase release concentration in CPII mouse mastcells transfected with TNF-alpha 3' reporter gene plasmid was measured. Type of data set: functional.
Data set [3] is described as follows: (§1) The Inhibitory potency on CPII mouse mastcells transfected with TNF-alpha 3' reporter gene plasmid was measured by reporter gene assay. The data set is classed as functional. In a few lines:
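Clone 12: CPII cells stably carrying a TNFα promoter–luciferase–TNFα 3′ construct. Cells exposed to compound 1 h, then triggered with (dinitrophenyl)albumin/anti-dinitrophenyl-IgE complex. Luciferase read after 6 h incubation. Screening single dose 10 μM; a hit was over 50% inhibition of induction with under 20% toxicity.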

Data set [4] can be described thus: as §1. The data set is classed as functional. This is another data set of the same source.

As to `C1=C(Cc2ccccc2)c2ccccc2C2=NCCCN12`, in data set [1], the CC50 was > 10 µM. Besides, the pIC50 in data set [2] and in data set [3] was < 5.00 in each case.
In the case of `C1=C(c2ccc(OCc3ccccc3)cc2)N2CCCN=C2c2ccccc21`, the CC50 in data set [1] turned out to be 3.5 µM. Moreover, the pIC50 is 6.10 in data set [4] and 6.05 in data set [2].
For `CCCCC1=C(c2ccc(CCc3ccccc3)cc2)N2CCCN=C2c2ccccc21` the same measures were 2.7 µM, 6.70 and 6.52.
As to `CCCCCCC1=Cc2ccccc2C2=NCCCN12`, the CC50 in data set [1] was > 10 µM. The pIC50 in data set [2] is 5.35; in data set [3], < 5.00.
In the case of `N[C@@H](Cc1ccccc1)C1=Cc2ccccc2C2=NCCCN12`, the CC50 in data set [1] is > 25 µM. The pIC50 in data set [4] was < 5.00; in data set [2] it was < 4.60.
Take `CC(C)(C)c1ccc(C2=Cc3ccccc3C3=NCCCN23)cc1`: the CC50 in data set [1] was 5.7 µM. The negative logarithm of the IC50 (pIC50) in data set [4] was 6.05; in data set [2], 6.15.
Taken in the same sequence, the figures for `CC(C)(C)c1ccc(C2=C(Cc3ccccc3)c3ccccc3C3=NCCCN32)cc1` were 5 µM, 5.70 and 5.54.
For `CC(C)(C)c1ccc(C2=Cc3ccc(NC(=O)Cc4ccccn4)cc3C3=NCCCN23)cc1` the same measures were 8.8 µM, 5.32 and 5.32.
Turning to `C1=C(c2ccc(CCc3ccccc3)cc2)N2CCCN=C2c2ccccc21`, in data set [1], the CC50 was determined as 2.1 µM. Further, the pIC50 is 6.30 in data set [2] and 6.15 in data set [3].
For `Clc1ccc(OCC2=Cc3ccccc3C3=NCCCN23)cc1` the same measures were > 10 µM, < 4.60 and 5.05.
Taken in the same sequence, the figures for `Clc1ccc(C2=Cc3ccccc3C3=NCCCN23)cc1` were > 10 µM, 5.26 and < 5.00.
Taken in the same sequence, the figures for `C[Si](C)(C)c1ccc(C2=Cc3ccccc3C3=NCCCN23)cc1` were 3.2 µM, 6.30 and 6.10.
Consider `CCOc1ccc(CC2=C(CCCc3cccc4ccccc34)N3CCCN=C3c3ccccc32)cc1`, for which, in data set [1], the CC50 is 5.5 µM. The pIC50 in data set [4] was 5.82; in data set [2], 5.46.
With `CC(C)(C)c1ccc(C2=Cc3ccc(N)cc3C3=NCCCN23)cc1`, the CC50 in data set [1] was 7.8 µM. Moreover, the pIC50 in data set [4] was 5.77; in data set [2], 5.52.
For `CC1=Cc2ccccc2C2=NCCCN12`, in data set [1], the CC50 was > 10 µM. Moreover, the negative-log IC50 (pIC50) was < 4.60 in data set [2] and < 5.00 in data set [3].
Take `CCOc1ccc(CC2=C(c3ccc(CCc4ccccc4)cc3)N3CCCN=C3c3ccccc32)cc1`: the CC50 in data set [1] came to 9 µM. Besides, the negative-log IC50 (pIC50) is 6.05 in data set [4] and 5.59 in data set [2].
For `C[Si](C)(C)c1ccc(C2=C(Cc3ccccc3)c3ccccc3C3=NCCCN32)cc1` the same measures were 5.5 µM, 6.10 and 5.92.
Take `CC(C)(C)c1ccc(C2=Cc3ccc(N/C(S)=N/C4CCCCC4)cc3C3=NCCCN23)cc1`: the CC50 in data set [1] amounted to 9.9 µM. In addition, the pIC50 in data set [4] is 5.59; in data set [2], 5.48.
Taken in the same sequence, the figures for `CN(C)CCC1=C(c2ccc(C(C)(C)C)cc2)N2CCCN=C2c2ccccc21` were > 10 µM, < 5.00 and < 5.00.
For `CC(C)(C)c1ccc(C2=Cc3ccc(NC(=O)NC4CCCCC4)cc3C3=NCCCN23)cc1` the same measures were 4.8 µM, 5.77 and 5.68.
For `CCCCC1=C(c2ccc(C(C)(C)C)cc2)N2CCCN=C2c2ccccc21` the same measures were 2.1 µM, 6.52 and 6.22.
With `CC(C)(C)c1ccc(C2=Cc3ccc(N(Cc4ccccc4)Cc4ccccc4)cc3C3=NCCCN23)cc1`, the CC50 in data set [1] came out at 2.6 µM. Further, the pIC50 in data set [4] and in data set [2] was 6.22 in each case.
For the compound `C1=C(c2ccc(-c3ccccc3)cc2)N2CCCN=C2c2ccccc21`, the CC50 in data set [1] stood at 3.9 µM. The values for the pIC50 in data set [2] and in data set [3] were 5.77 and 5.82, respectively.
`C1=C(/C=C/c2ccccc2)N2CCCN=C2c2ccccc21`: in data set [1], the CC50 is > 10 µM. For the same compound, the negative logarithm of the IC50 (pIC50) in data set [4] was < 5.00; in data set [2], 5.39.
For `CC(C)(C)c1ccc(C2=Cc3ccc(NC(=O)Nc4ccc(Cl)cc4Cl)cc3C3=NCCCN23)cc1` the same measures were 5.8 µM, 5.48 and 4.77.
For `c1ccc(CCc2ccc(C3=C(Cc4ccccc4)c4ccccc4C4=NCCCN43)cc2)cc1` the same measures were 2.2 µM, 6.22 and 6.05.
Take `C1=C(c2ccccc2)N2CCCN=C2c2ccccc21`: in data set [1], the CC50 is > 10 µM. Moreover, the values for the negative logarithm of the IC50 (pIC50) in data set [2] and in data set [3] were 4.92 and < 5.00, respectively.
Taken in the same sequence, the figures for `COc1cc(C2=Cc3ccccc3C3=NCCCN23)cc(OC)c1OC` were > 10 µM, < 4.60 and < 5.00.
